# ChEMBL document CHEMBL1156778, “Synthesis and structure-activity studies of biphenyl analogues of the tuberculosis drug (6S)-2-nitro-6-{[4-(trifluoromethoxy)benzyl]oxy}-6,7-dihydro-5H-imidazo[2,1-b][1,3]oxazine (PA-824)” (J Med Chem, 2010)
# Key:
# [1] = tested on: Mycobacterium tuberculosis; experiment: Antitubercular activity against Mycobacterium tuberculosis H37Rv in anaerobic condition after 7 days by low oxygen recovery assay; type: functional; details: 168 h
# [2] = tested on: Mycobacterium tuberculosis; experiment: Antitubercular activity against Mycobacterium tuberculosis H37Rv infected in BALB/c mouse measured per mouse at 100 mg/kg, po daily for 5 days a week for 3 weeks; type: functional
# [3] = Metabolic stability in pooled CD1 mouse liver microsomes assessed as compound remaining after 1 hr by LC-MS-MS; type: ADME, Microsome; details: read-out: Stability
# Method in brief: (§1)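 Test compound at 1 μM with pooled CD-1 mouse or human liver microsomes (0.5 mg/mL protein) and NADPH-regenerating system (3.3 mM MgCl2, 3.3 mM G6P, 0.4 U/mL G6PD, 1.3 mM NADP+) in 75 mM phosphate, pH 7.4, 0.5% DMSO, 37 °C. Stopped at 0 and 60 min with MeCN containing metoprolol internal standard. LC-MS/MS (ESI, SRM), duplicates. % remaining = 100 × mean peak-area ratio at 60 min / at 0 min.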
# [4] = tested on: Mycobacterium tuberculosis; experiment: Antitubercular activity against Mycobacterium tuberculosis H37Rv in aerobic condition after 7 days by microplate alamar blue assay; type: functional; details: 168 h
# Method in brief: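 M. tuberculosis H37Rv, replicating culture; 8-day microplate assay with Alamar blue added on day 7 to read growth. […] Mean of at least two independent determinations ± SD.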
# [5] = tested on: Mycobacterium tuberculosis; experiment: Antitubercular activity against Mycobacterium tuberculosis H37Rv infected in BALB/c mouse assessed as ratio of lung CFU for compound to lung CFU for PA-824 at 100 mg/kg, po daily for 5 days a week for 3 weeks; type: functional
# Vero = experiment: Cytotoxicity against african green monkey Vero cells after 72 hrs by MTS assay; type: cell-based; details: Chlorocebus sabaeus
# Method in brief: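 VERO cells (CCL-81), 72 h exposure, tetrazolium dye read-out.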
# [6] = Metabolic stability in pooled human liver microsomes assessed as compound remaining after 1 hr by LC-MS-MS; type: ADME, Microsome; details: read-out: Stability; method in brief: as §1
Structure (SMILES),MIC [1] [µM],CFU [2],remaining at 1 h [3] [%],MIC [4] [µM],fold change (FC) [5],IC50 (Vero) [µM],remaining at 1 h [6] [%]
O=[N+]([O-])c1cn2c(n1)OC[C@@H](OCc1ccc(-c3ccc(OC(F)(F)F)cc3Cl)cc1)C2,0.78,390,86,0.04,23,> 125,91
O=[N+]([O-])c1cn2c(n1)OC[C@@H](OCc1ccc(-c3ccc(OC(F)(F)F)cc3F)cc1)C2,0.72,39,89,0.045,46,> 125,88
O=[N+]([O-])c1cn2c(n1)OC[C@@H](OCc1ccc(-c3ccc(Oc4ccccc4)cc3)cc1)C2,2.7,330000,48,0.04,<0.01,> 125,22
O=[N+]([O-])c1cn2c(n1)OC[C@@H](OCc1ccc(-c3ccccc3OCCCO)cc1)C2,2.7,1100000,21,0.34,<0.01,> 125,59
O=[N+]([O-])c1cn2c(n1)OC[C@@H](OCc1ccc(-c3ccc(Cl)c(C(F)(F)F)c3)cc1)C2,1.9,30,96,0.035,7.7,> 125,92
O=[N+]([O-])c1cn2c(n1)OC[C@@H](OCc1ccc(-c3ccc(OC(F)F)cc3)cc1)C2,0.77,1100,77,0.05,8.5,> 125,94
O=[N+]([O-])c1cn2c(n1)OC[C@@H](OCc1ccc(-c3ccc(CNc4ccccc4)cc3)cc1)C2,0.63,500000,52,0.06,0.03,> 125,12
N#Cc1ccc(-c2ccc(CO[C@@H]3COc4nc([N+](=O)[O-])cn4C3)cc2)cc1,0.58,4500,58,0.025,3.6,> 125,95
COc1c(F)cc(F)cc1-c1ccc(CO[C@@H]2COc3nc([N+](=O)[O-])cn3C2)cc1,0.86,200000,2,0.04,0.4,> 125,72
O=[N+]([O-])c1cn2c(n1)OC[C@@H](OCc1ccc(-c3ccc(C(F)(F)F)cc3)cc1)C2,1.4,1100,85,0.03,72,> 125,60
COc1ccc(-c2ccc(CO[C@@H]3COc4nc([N+](=O)[O-])cn4C3)cc2)cc1F,1.9,850000,50,0.04,0.02,> 125,80
O=[N+]([O-])c1cn2c(n1)OC[C@@H](OCc1ccc(-c3ccc(F)cc3)cc1)C2,1.4,5400,55,0.015,3,> 125,75
O=[N+]([O-])c1cn2c(n1)OC[C@@H](OCc1ccc(-c3ccc(Cl)c(OC(F)F)c3)cc1)C2,1.1,150,86,0.03,10,> 125,83
COc1cccc(F)c1-c1ccc(CO[C@@H]2COc3nc([N+](=O)[O-])cn3C2)cc1,0.81,1100000,0,0.13,0.07,> 125,91
O=[N+]([O-])c1cn2c(n1)OC[C@@H](OCc1ccc(-c3ccc(Cl)c(OC(F)(F)F)c3)cc1)C2,0.95,360,92,0.04,9.7,> 125,95
O=[N+]([O-])c1cn2c(n1)OC[C@@H](OCc1ccc(-c3ccc(OCCCN4CCOCC4)cc3)cc1)C2,1,310000,14,0.097,0.05,> 125,11
O=[N+]([O-])c1cn2c(n1)OC[C@@H](OCc1ccc(-c3ccc(OC(F)(F)F)c(F)c3)cc1)C2,0.34,4.3,86,0.03,419,> 125,93
CC(=O)c1ccc(-c2ccc(CO[C@@H]3COc4nc([N+](=O)[O-])cn4C3)cc2)cc1,0.73,110000,70,0.04,<0.01,> 125,36
O=[N+]([O-])c1cn2c(n1)OC[C@@H](OCc1ccc(-c3cccc(OCc4ccccc4)c3)cc1)C2,0.88,120000,50,0.12,0.66,> 125,64
